Data on 26 compounds can be found in ChEMBL document CHEMBL1149884, “Investigating biological activity spectrum for novel quinoline analogues 2: hydroxyquinolinecarboxamides with photosynthesis-inhibiting activity” (Bioorg Med Chem, 2008).

Calls of active or inactive are those of the source. The rule behind the calls is not given here.

Data set [1] is described as follows: Lipophilicity, log K of the compound. The class given is physicochemical. A digest of the protocol:
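Isocratic RP-HPLC on end-capped C18 column, methanol as organic modifier. Retention times taken in minutes. Capacity factor K derived from them, and log K used as a lipophilicity index.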

For another data set, the system named is Spinacia oleracea. Put plainly: Herbicidal activity in Spinacia oleracea assessed as inhibition of photosynthetic electron transport by decrease in oxygen evolution. Format: functional. A digest of the protocol: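 Spinach chloroplast PET measured as oxygen evolution in phosphate buffer (0.02 mol/L, pH 7.2) with sucrose 0.4 mol/L, MgCl₂ 0.005 mol/L, NaCl 0.015 mol/L. Chl 30 mg/L, halogen lamp irradiation (~100 W/m², 10 cm, water filter), 22 °C. IC50 = molar concentration giving 50% decrease in oxygen evolution vs untreated control.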

The subject of another data set is Chlorella vulgaris. Put plainly: Herbicidal activity against Chlorella vulgaris Beij assessed as decrease in chlorophyll content after 7 days. Conditions: for IC50: 168 h. The class given is functional, organism-based. A digest of the protocol:
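C. vulgaris grown statically at room temperature (16 h light/8 h dark, 80 µmol/m² s PAR, pH 7.2), starting Chl 0.01 mg/L. Exposed 7 days to 100, 75, 50, 25, 8.3, 4.2, 0.83 µmol/L (DMSO ≤0.25%, matched DMSO controls). Chl read spectrophotometrically after methanol extraction. IC50 = 50% Chl decrease vs control, else mean % of control over 100–0.83 µmol/L ± SD.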

Broadly, the IC50 is the midpoint of a concentration-inhibition curve. For the compound `Cc1ccc2c(O)c(C(=O)NC(C)c3ccc(F)cc3)ccc2n1` (stereo unspecified), the “log K” value in data set [1] came to 0.3663. Also, in the data set with Spinacia oleracea, the IC50 was 426 µM.
For `Cc1ccc2ccc(C(=O)NCCO)c(O)c2n1`, the “log K” value in data set [1] was 0.2629. Moreover, the result in the data set on Spinacia oleracea and in the data set on Chlorella vulgaris was inactive.
On to `Cc1ccc(CNC(=O)c2cc([N+](=O)[O-])c3ccc(C)nc3c2O)cc1`, for which the “log K” value in data set [1] turned out to be 0.4304. For the same compound, in the data set on Spinacia oleracea, the IC50 stood at 107 µM. Further, in the data set with Chlorella vulgaris, the result was inactive.
Take `Cc1ccc2ccc(C(=O)NNC(=O)c3ccccc3O)c(O)c2n1`: in data set [1] (octanol/water), the “log K” value is 0.6361. Also, the result with Spinacia oleracea and with Chlorella vulgaris was inactive.
With `Cc1ccc2ccc(C(=O)NCc3ccc(F)cc3)c(O)c2n1`, the “log K” value in data set [1] is on record as 0.3389. In the data set with Spinacia oleracea, the result was inactive. For the same compound, the IC50 in the data set with Chlorella vulgaris is 158 µM.
On to `Cc1ccc2c(O)c(C(=O)NCCCCc3ccccc3)ccc2n1`, for which, in data set [1], the “log K” value stood at 0.4173. Besides, the IC50 in the data set with Spinacia oleracea amounted to 7.2 µM; in the data set on Chlorella vulgaris it was 10.9 µM.
For the compound `Cc1ccc2ccc(C(=O)NCc3ccccc3)c(O)c2n1`, the “log K” value in data set [1] was 0.2812. Also, the result in the data set on Spinacia oleracea was inactive. The IC50 in the data set with Chlorella vulgaris worked out at 17.2 µM.
Regarding `Cc1ccc2ccc(C(=O)NCCCCc3ccccc3)c(O)c2n1`, in data set [1], the “log K” value was 0.5075. Further, the result in the data set with Spinacia oleracea was inactive. Moreover, the IC50 in the data set on Chlorella vulgaris was found to be 8.5 µM.
With `Cc1ccc2ccc(C(=O)NCCc3ccccc3)c(O)c2n1`, the “log K” value in data set [1] was found to be 0.2404. In addition, the outcome with Spinacia oleracea was inactive.
On to `Cc1ccc2ccc(C(=O)NCCCNC(=O)c3ccc4ccc(C)nc4c3O)c(O)c2n1`, for which, in data set [1], the “log K” value is on record as 0.1168. Further, the result in the data set with Spinacia oleracea was inactive. For the same compound, the IC50 in the data set with Chlorella vulgaris came to 149 µM.
Take `Cc1ccc2c(O)c(C(=O)NCCc3ccc(O)cc3)ccc2n1`: the “log K” value in data set [1] is recorded as 0.3775. Besides, in the data set on Spinacia oleracea, the IC50 was 16 µM.
On to `Cc1ccc2c([N+](=O)[O-])cc(C(=O)NCc3ccccc3)c(O)c2n1`, for which, in data set [1], the “log K” value is 0.4021. Further, in the data set on Spinacia oleracea, the IC50 is 32 µM. Further, the result in the data set with Chlorella vulgaris was inactive.
In the case of `CN(C)C(=O)Nc1ccc(Cl)c(Cl)c1` [DCMU], in the data set on Spinacia oleracea, the IC50 turned out to be 1.9 µM.
Consider `Cc1ccc2ccc(C(=O)NC(C)c3ccc(F)cc3)c(O)c2n1` (stereo unspecified), for which the “log K” value in data set [1] is given as 0.372. Also, the result in the data set with Spinacia oleracea was inactive. The IC50 in the data set on Chlorella vulgaris was 83.3 µM.
Turning to `COc1ccc(CNC(=O)c2cc([N+](=O)[O-])c3ccc(C)nc3c2O)cc1`, the “log K” value in data set [1] is reported as 0.4087. Besides, in the data set with Spinacia oleracea, the IC50 was 137 µM. In addition, in the data set on Chlorella vulgaris, the outcome was inactive.
`Cc1ccc2c(O)c(C(=O)NCCCNC(=O)c3ccc4nc(C)ccc4c3O)ccc2n1`: the “log K” value in data set [1] came out at 0.1203. Besides, the IC50 in the data set with Spinacia oleracea worked out at 819 µM; in the data set with Chlorella vulgaris, 19.5 µM.
For `Cc1ccc2c(O)c(C(=O)Nc3ccc4c(O)c(C(=O)O)cc([N+](=O)[O-])c4n3)ccc2n1`, the “log K” value in data set [1] is recorded as 0.4072. Besides, in the data set with Spinacia oleracea, the IC50 turned out to be 114 µM.
Turning to `Cc1ccc(CNC(=O)c2ccc3ccc(C)nc3c2O)cc1`, the “log K” value in data set [1] stood at 0.3793. Moreover, in the data set with Spinacia oleracea, the outcome was inactive. The IC50 in the data set with Chlorella vulgaris was 7.2 µM.
On to `Cc1ccc2c(O)c(C(=O)Nc3ccc(Cl)cc3)ccc2n1`, for which, in data set [1], the “log K” value was determined as 0.3812. Further, the values for the IC50 in the data set on Spinacia oleracea and in the data set with Chlorella vulgaris were 265 µM and 23.8 µM, respectively.
Regarding `Cc1ccc(CNC(=O)c2ccc3nc(C)ccc3c2O)cc1`, the “log K” value in data set [1] came out at 0.38. In addition, the IC50 in the data set with Spinacia oleracea amounted to 468 µM.
On to `Cc1ccc2ccc(C(=O)NCCc3ccc(F)cc3)c(O)c2n1`, for which the “log K” value in data set [1] was 0.3342. For the same compound, the outcome with Spinacia oleracea was inactive. In the data set with Chlorella vulgaris, the IC50 was 15.9 µM.
Regarding `Cc1ccc2c(O)c(C(=O)NC(=O)NC(=O)c3ccc4nc(C)ccc4c3O)ccc2n1`, the “log K” value in data set [1] turned out to be 0.612. The IC50 was 833 µM in the data set on Spinacia oleracea and 5.5 µM in the data set on Chlorella vulgaris.
Turning to `Cc1ccc2ccc(C(=O)NCCNC(=O)c3ccc4ccc(C)nc4c3O)c(O)c2n1`, in data set [1], the “log K” value is recorded as 0.1109. Also, the result with Spinacia oleracea was inactive. Moreover, in the data set on Chlorella vulgaris, the IC50 is 93.7 µM.
Consider `Cc1ccc2c([N+](=O)[O-])cc(C(=O)NCc3ccc(F)cc3)c(O)c2n1`, for which, in data set [1], the “log K” value came to 0.4136. In addition, the IC50 in the data set with Spinacia oleracea was found to be 95 µM. Moreover, in the data set on Chlorella vulgaris, the outcome was inactive.
Consider `COc1ccc(CNC(=O)c2ccc3ccc(C)nc3c2O)cc1`, for which the “log K” value in data set [1] stood at 0.2843. Moreover, the outcome with Spinacia oleracea was inactive. Besides, the IC50 in the data set on Chlorella vulgaris worked out at 4.8 µM.
Turning to `Cc1ccc2c([N+](=O)[O-])cc(C(=O)NC(C)c3ccc(F)cc3)c(O)c2n1` (stereo unspecified), in data set [1], the “log K” value is reported as 0.4283. Besides, the IC50 was found to be 8.7 µM with Spinacia oleracea and 43.6 µM with Chlorella vulgaris.
